Experimental data as given in ChEMBL document CHEMBL1772954, “Antifungal, cytotoxic and SAR studies of a series of N-alkyl, N-aryl and N-alkylphenyl-1,4-pyrrolediones and related compounds” (Bioorg Med Chem, 2011).
Values after ≈ are worked out from the molar mass of the structure shown.

Columns and labels:
[1] = system: MCF7; test: Cytotoxicity against human MCF7 cells assessed as cell growth after 2 days by sulforhodamine B assay; format: functional; conditions: MCF7, 48 h
How it was run: (§1)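 NCI cell lines were run by the Monks method: cells were plated with compounds from DMSO stocks and incubated 2 days at 37 °C in 5% CO2, in duplicate. Cells were fixed with cold TCA, stained with 0.4% SRB, and the bound dye was solubilized in 10 mM tris-base and read at 515 nm. The zero-day control was subtracted, and GI50 was taken from the curves.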

[2] = system: NCI-H460; test: Cytotoxicity against human H460 cells assessed as cell growth after 2 days by sulforhodamine B assay; format: functional; conditions: NCI-H460, 48 h; how it was run: as §1
[3] = system: SF-268; test: Cytotoxicity against human SF268 cells assessed as cell growth after 2 days by sulforhodamine B assay; format: functional; conditions: SF-268, 48 h; how it was run: as §1
[4] = Cytotoxicity against human erythrocytes assessed as hemolysis by spectrometric analysis; format: cell-based, Erythrocyte
How it was run: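 Human heparinized red blood cells were washed in PBS at pH 7.0 and suspended at 4% in sterile 5% glucose. Compounds from DMSO stocks were diluted in 5% glucose to final concentrations of 250 to 0.24 µg/ml and incubated with the cells at 37 °C. Released hemoglobin was read at 540 nm. HC50 is the concentration giving 50% lysis relative to the drug-free value.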

[5] = system: Candida albicans; test: Antifungal activity against Candida albicans ATCC 10213; format: functional
How it was run: (§2)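 CLSI M27-A3 broth microdilution in RPMI-1640 buffered to pH 7.0 with MOPS. Inoculum 1-5 × 10^3 CFU/mL. Compound twofold dilutions from 250 to 0.24 µg/ml, final DMSO <1%. Incubated at 35 °C in a moist, dark chamber and read at 48 h. MIC is the lowest concentration giving total growth inhibition. For MFC, 5 µL from clear wells was plated in duplicate on SDA; MFC is the lowest concentration with no growth.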

[6] = system: Candida tropicalis; test: Antifungal activity against Candida tropicalis C 131 2000; format: functional; how it was run: as §2
[7] = system: Saccharomyces cerevisiae; test: Antifungal activity against Saccharomyces cerevisiae ATCC 9763; format: functional; how it was run: as §2
[8] = system: Cryptococcus neoformans; test: Antifungal activity against Cryptococcus neoformans ATCC 32264; format: functional; how it was run: as §2
[9] = system: Aspergillus fumigatus; test: Antifungal activity against Aspergillus fumigatus ATCC 26934; format: functional
How it was run: (§3)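 Broth microdilution per CLSI M38-A2 in RPMI-1640 with MOPS at pH 7.0. Inoculum 1-5 × 10^3 CFU/mL, with twofold compound dilutions spanning 250-0.24 µg/ml (final DMSO <1%). Plates incubated at 35 °C, moist and dark, and read when the control fungus had grown. MIC is total growth inhibition. MFC comes from subculturing clear wells in duplicate onto SDA.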

[10] = system: Aspergillus flavus; test: Antifungal activity against Aspergillus flavus ATCC 9170; format: functional; how it was run: as §3
[11] = system: Aspergillus niger; test: Antifungal activity against Aspergillus niger ATCC 9029; format: functional; how it was run: as §3
[12] = system: Nannizzia gypsea; test: Antifungal activity against Microsporum gypseum C 115 2000; format: functional
How it was run: (§4)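 Dermatophytes tested by CLSI M38-A2 microdilution in MOPS-buffered RPMI-1640 at pH 7.0. Inoculum 1-5 × 10^3 CFU/mL; compounds 250 to 0.24 µg/ml in twofold steps, final DMSO <1%. Incubated at 28 °C in a moist, dark chamber and read according to control growth. MIC is the lowest concentration with complete inhibition. MFC is the lowest concentration with no growth after duplicate subculture on SDA.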

[13] = system: Trichophyton rubrum; test: Antifungal activity against Trichophyton rubrum C 113 2000; format: functional; how it was run: as §4
[14] = system: Trichophyton mentagrophytes; test: Antifungal activity against Trichophyton mentagrophytes ATCC 9972; format: functional; how it was run: as §4

SMILES | MIC [5] | MIC [6] | MIC [7] | MIC [8] | MIC [9] | MIC [10] | MIC [11] | MIC [12] | MIC [13] | MIC [14] | MFC [5] | MFC [6] | MFC [7] | MFC [8] | MFC [9] | MFC [10] | MFC [11] | MFC [12] | MFC [13] | MFC [14] | further results
O=C1C(Cl)=C(Cl)C(=O)N1Cc1ccccc1 | 15.6 µg/mL (≈ 61 µM) | 31.2 µg/mL (≈ 122 µM) | 7.81 µg/mL (≈ 30.5 µM) | 7.81 µg/mL (≈ 30.5 µM) | 15.6 µg/mL (≈ 61 µM) | 31.2 µg/mL (≈ 122 µM) | 31.2 µg/mL (≈ 122 µM) | 15.6 µg/mL (≈ 61 µM) | 7.81 µg/mL (≈ 30.5 µM) | 7.81 µg/mL (≈ 30.5 µM) | 31.2 µg/mL (≈ 122 µM) | 31.2 µg/mL (≈ 122 µM) | 15.6 µg/mL (≈ 61 µM) | 15.6 µg/mL (≈ 61 µM) | 31.2 µg/mL (≈ 122 µM) | 31.2 µg/mL (≈ 122 µM) | 62.5 µg/mL (≈ 244 µM) | 31.2 µg/mL (≈ 122 µM) | 15.6 µg/mL (≈ 61 µM) | 15.6 µg/mL (≈ 61 µM) | GI50 [1]: > 10 µg/mL; GI50 [2]: > 10 µg/mL; GI50 [3]: > 10 µg/mL; HC50 [4]: > 250 µg/mL
CC1=CC(O)N(CCc2ccccc2)C1=O (configuration not stated) | > 250 µg/mL | > 250 µg/mL | > 250 µg/mL | > 250 µg/mL | > 250 µg/mL | > 250 µg/mL | > 250 µg/mL | > 250 µg/mL | > 250 µg/mL | > 250 µg/mL | > 250 µg/mL | > 250 µg/mL | > 250 µg/mL | > 250 µg/mL | > 250 µg/mL | > 250 µg/mL | > 250 µg/mL | > 250 µg/mL | > 250 µg/mL | > 250 µg/mL | 
CC1=CC(O)N(CCCc2ccccc2)C1=O (configuration not stated) | > 250 µg/mL | > 250 µg/mL | > 250 µg/mL | > 250 µg/mL | > 250 µg/mL | > 250 µg/mL | > 250 µg/mL | > 250 µg/mL | > 250 µg/mL | > 250 µg/mL | > 250 µg/mL | > 250 µg/mL | > 250 µg/mL | > 250 µg/mL | > 250 µg/mL | > 250 µg/mL | > 250 µg/mL | > 250 µg/mL | > 250 µg/mL | > 250 µg/mL | 
CC1=CC(O)N(CCCCc2ccccc2)C1=O (configuration not stated) | > 250 µg/mL | > 250 µg/mL | > 250 µg/mL | > 250 µg/mL | > 250 µg/mL | > 250 µg/mL | > 250 µg/mL | > 250 µg/mL | > 250 µg/mL | > 250 µg/mL | > 250 µg/mL | > 250 µg/mL | > 250 µg/mL | > 250 µg/mL | > 250 µg/mL | > 250 µg/mL | > 250 µg/mL | > 250 µg/mL | > 250 µg/mL | > 250 µg/mL | 

Second part, led by results:

MIC [5] | MIC [6] | MIC [7] | MIC [8] | MIC [9] | MIC [10] | MIC [11] | MIC [12] | MIC [13] | MIC [14] | SMILES | MFC [5] | MFC [6] | MFC [7] | MFC [8] | MFC [9] | MFC [10] | MFC [11] | MFC [12] | MFC [13] | MFC [14] | further results
7.81 µg/mL (≈ 28.9 µM) | 15.6 µg/mL (≈ 57.9 µM) | 3.9 µg/mL (≈ 14.4 µM) | 7.81 µg/mL (≈ 28.9 µM) | 15.6 µg/mL (≈ 57.9 µM) | 15.6 µg/mL (≈ 57.9 µM) | 15.6 µg/mL (≈ 57.9 µM) | 15.6 µg/mL (≈ 57.9 µM) | 3.9 µg/mL (≈ 14.4 µM) | 7.81 µg/mL (≈ 28.9 µM) | O=C1C(Cl)=C(Cl)C(=O)N1CCc1ccccc1 | 15.6 µg/mL (≈ 57.9 µM) | 31.2 µg/mL (≈ 116 µM) | 7.81 µg/mL (≈ 28.9 µM) | 7.81 µg/mL (≈ 28.9 µM) | 15.6 µg/mL (≈ 57.9 µM) | 15.6 µg/mL (≈ 57.9 µM) | 31.2 µg/mL (≈ 116 µM) | 31.2 µg/mL (≈ 116 µM) | 7.81 µg/mL (≈ 28.9 µM) | 15.6 µg/mL (≈ 57.9 µM) | GI50 [1]: > 10 µg/mL; GI50 [2]: > 10 µg/mL; GI50 [3]: > 10 µg/mL; HC50 [4]: > 250 µg/mL
7.81 µg/mL (≈ 27.5 µM) | 7.81 µg/mL (≈ 27.5 µM) | 3.9 µg/mL (≈ 13.7 µM) | 3.9 µg/mL (≈ 13.7 µM) | 15.6 µg/mL (≈ 55 µM) | 15.6 µg/mL (≈ 55 µM) | 15.6 µg/mL (≈ 55 µM) | 15.6 µg/mL (≈ 55 µM) | 3.9 µg/mL (≈ 13.7 µM) | 3.9 µg/mL (≈ 13.7 µM) | O=C1C(Cl)=C(Cl)C(=O)N1CCCc1ccccc1 | 15.6 µg/mL (≈ 55 µM) | 15.6 µg/mL (≈ 55 µM) | 3.9 µg/mL (≈ 13.7 µM) | 3.9 µg/mL (≈ 13.7 µM) | 31.2 µg/mL (≈ 110 µM) | 31.2 µg/mL (≈ 110 µM) | 15.6 µg/mL (≈ 55 µM) | 15.6 µg/mL (≈ 55 µM) | 7.81 µg/mL (≈ 27.5 µM) | 7.81 µg/mL (≈ 27.5 µM) | GI50 [1]: > 10 µg/mL; GI50 [2]: > 10 µg/mL; GI50 [3]: > 10 µg/mL; HC50 [4]: > 250 µg/mL
